Results: ChEMBL document CHEMBL1148645, “Imino-tetrahydro-benzothiazole derivatives as p53 inhibitors: discovery of a highly potent in vivo inhibitor and its action mechanism” (J Med Chem, 2006)
Active and inactive are the calls of the source. The calls are words filed in the database; no cut-off is given here.

Experiments:
Mus musculus = species: Mus musculus; assay: Toxicity against mouse E15.5 cortical neurones at 10 uM; settings: in vitro
In short: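 E15 mouse primary cortical neurons were cultured in neurobasal/B27 and exposed to compound at 10 µM. Live cells were counted after calcein-AM staining, with hemoglobin quench and whole-well imaging. Each experiment was repeated at least six times.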

Cortical neurone = assay: Inhibition of etoposide-induced death of mouse E15.5 cortical neurones; assay type: functional
In short: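 Primary cortical neurons from E15 wild-type mouse embryos were exposed to etoposide at 1.25 and 2.5 µM, with compound alongside DMSO. Etoposide alone served as the control. Live cells were stained with calcein-AM for 45 min, quenched with hemoglobin, and whole wells were imaged and counted automatically. Survival is relative to untreated cultures set to 100%. At least six independent experiments were run, each in triplicate.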

Rattus norvegicus [1] = species: Rattus norvegicus; assay: Protection against axotomy-induced RGC apoptosis in Wistar rat intravitreally injected with 0.06 uM; assay type: functional
In short: (§1)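 Adult male Wistar rats (300-400 g) had the optic nerve transected, and RGCs were retrogradely labeled with FluoroGold placed on the stump. Compound or vehicle (DMSO 2%), 3 µL, was injected intravitreally on days 0, 3 and 7. Eyes were taken on day 14 and retinas flat-mounted. FG-positive RGCs were counted blind in fields at three eccentricities. Groups had n = 3-6, with DMSO as baseline; results are given as mean ± sem.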

[2] = target: Cellular tumor antigen p53 (Mus musculus) (UniProt P02340); assay: Inhibition of p53-mediated increase in p21/WAF1 level at 300 nM; assay type: functional; settings: filed as antagonist
Chain of Cellular tumor antigen p53 (Mus musculus) (P02340 whole entry): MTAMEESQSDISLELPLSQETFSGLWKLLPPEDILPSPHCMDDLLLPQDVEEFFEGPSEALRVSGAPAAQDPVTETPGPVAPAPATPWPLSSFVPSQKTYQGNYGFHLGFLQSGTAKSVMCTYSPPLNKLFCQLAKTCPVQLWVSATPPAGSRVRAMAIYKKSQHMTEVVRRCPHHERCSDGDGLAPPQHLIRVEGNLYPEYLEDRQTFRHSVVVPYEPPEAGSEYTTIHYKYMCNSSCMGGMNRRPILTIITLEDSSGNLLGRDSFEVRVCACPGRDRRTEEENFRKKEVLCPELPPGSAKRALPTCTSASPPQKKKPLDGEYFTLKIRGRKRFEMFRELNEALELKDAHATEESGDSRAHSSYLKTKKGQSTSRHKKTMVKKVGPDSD
In short: (§2)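 Wild-type E15 mouse cortical neurons were kept 3 days in vitro in neurobasal/B27 and treated with etoposide to trigger p53 activation. Time-course and concentration-dependent experiments were run. p21/WAF1 protein was detected by western blot of total extracts made in boiling SDS/Tris buffer.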

Rattus norvegicus [3] = species: Rattus norvegicus; assay: Protection against axotomy-induced RGC apoptosis in Wistar rat intravitreally injected with 6 uM; assay type: functional; in short: as §1
[4] = target: Cellular tumor antigen p53 (Mus musculus) (UniProt P02340); assay: Inhibition of p53-mediated increase in p21/WAF1 level at 30 nM; assay type: functional; settings: filed as antagonist; in short: as §2

In the case of `Br.N=c1sc2c(n1CC(=O)c1ccc([N+](=O)[O-])cc1)CCCC2`, the Activity (Mus musculus) is reported as “Non-toxic”, the Activity (Cortical neurone) is reported as “Active” and the Activity (Rattus norvegicus [1]) is reported as 150%. For the same compound, the Activity [2] was “Antagonist”.

For `Br.Cc1ccc(C(=O)Cn2c3c(sc2=N)CCCCC3)cc1`, the Activity (Mus musculus) was “Non-toxic” and the Activity (Cortical neurone) was “inactive”.

`Br.N=c1sc2c(n1CC(=O)c1ccc([N+](=O)[O-])cc1)CC1CCCCC1C2` (stereo not given) was tested, and the Activity (Mus musculus) was “Non-toxic” and the Activity (Cortical neurone) was “Active”.

For `Br.Cc1ccc(C(=O)Cn2c3c(sc2=N)CCCC3)cc1`, the Activity (Cortical neurone) was “Active”, the Activity (Rattus norvegicus [1]) was 98% and the Activity (Rattus norvegicus [3]) was 131%. The Activity [2] was “Antagonist”.

For `O=[N+]([O-])c1ccc(-c2cn3c4c(sc3n2)CCCC4)cc1`, the Activity (Mus musculus) was “Non-toxic”, the Activity [4] was “Antagonist” and the EC50 (Cortical neurone; read-out: ED50 (the source's name)) was 30 nM. The Activity (Rattus norvegicus [1]; in the assay text read “6 uM” for “0.06 uM”) was “inactive” and the Activity (Rattus norvegicus [3]) was “inactive”.

In the case of `O=[N+]([O-])c1ccc(-c2cn3c4c(sc3n2)CC2CCCCC2C4)cc1` (stereo not given), the Activity (Mus musculus) is reported as “Non-toxic”.

`Br.N=c1sc2c(n1C/C(=N/O)c1ccc([N+](=O)[O-])cc1)CCCC2` was tested, and the Activity (Mus musculus) was “Non-toxic” and the Activity (Cortical neurone) was “inactive”.

With `Br.COc1ccc(C(=O)Cn2c3c(sc2=N)CC2CCCCC2C3)cc1` (stereo not given) the Activity (Mus musculus) was “Non-toxic”.

For `Br.Cc1ccc(C(=O)Cn2c3c(sc2=N)CC2CCCCC2C3)cc1` (stereo not given), the Activity (Mus musculus) was “Non-toxic” and the Activity (Cortical neurone) was “inactive”.

In the case of `Br.COc1ccc(C(=O)Cn2c3c(sc2=N)CCCC3)cc1`, the Activity (Mus musculus) is reported as “Non-toxic” and the Activity (Cortical neurone) is reported as “inactive”.
